Data set [1] in a line: Thermodynamic solubility of the compound in phosphate buffer at pH 6.8 after overnight incubation by shake flask method. The format is physicochemical. As to conditions: read-out: Therm_solubility. The method in brief:
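Shake-flask method: solid added to pH 6.8 phosphate buffer at nominal 2 mg/mL, sonicated 10 min, shaken overnight 800 rpm at room temperature; phases separated by centrifugation 5000 rpm 20 min before supernatant quantitation.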

In data set [2] the target is T1, Aldehyde dehydrogenase 1A1 (Homo sapiens) (UniProt P00352).
T1 sequence (whole entry): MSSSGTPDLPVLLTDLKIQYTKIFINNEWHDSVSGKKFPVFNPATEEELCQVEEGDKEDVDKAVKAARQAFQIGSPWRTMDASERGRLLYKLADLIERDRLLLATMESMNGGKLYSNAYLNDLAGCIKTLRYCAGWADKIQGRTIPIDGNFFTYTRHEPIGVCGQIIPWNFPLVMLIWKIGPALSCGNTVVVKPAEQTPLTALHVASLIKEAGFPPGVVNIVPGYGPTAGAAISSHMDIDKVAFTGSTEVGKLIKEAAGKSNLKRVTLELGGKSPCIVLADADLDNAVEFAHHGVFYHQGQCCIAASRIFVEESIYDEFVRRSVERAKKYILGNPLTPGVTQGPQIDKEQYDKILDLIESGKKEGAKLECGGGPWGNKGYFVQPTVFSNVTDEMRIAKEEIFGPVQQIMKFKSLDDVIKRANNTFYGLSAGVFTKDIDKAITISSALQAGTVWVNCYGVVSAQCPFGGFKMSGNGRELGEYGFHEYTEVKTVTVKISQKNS
As to the kind of experiment: (§1) Inhibition of human ALDH1A1 incubated for 2 hrs.

In data set [3] the target is T2, Aldehyde dehydrogenase 1A1 (Homo sapiens, UniProt P00352).
T2 sequence (P00352 whole entry): T1 sequence (whole entry)
Described as §1.

In data set [4] the test system is HCT-116. The data set is described as follows: Inhibition of cell stemness in human HCT116 cells assessed as inhibition of CD44+/CD133+ expression at 20 uM after 24 hrs by flow cytometry analysis. It is filed as functional. The method in brief:
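ALDH⁺ HCT-116 subpopulation sorted by flow cytometry; 2 × 10⁵ cells/well seeded overnight at 37 °C, 5% CO₂; treated 20 μM for 24 h (vehicle DMSO); stained with PE anti-CD133 and FITC anti-CD44 30 min; CD44⁺/CD133⁺ read by flow cytometry.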

Data set [5] concerns HCT-116. As to the kind of experiment: Inhibition of cell stemness in human HCT116 cells assessed as reduction in OCT4 mRNA transcription levels at 20 uM after 24 hrs by RT-qPCR analysis. The format is functional, cell-based. In short, it runs like this: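 Sorted ALDH⁺ HCT-116 cells treated 24 h; TRIZOL RNA, one-step RT-qPCR (RT 10 min 55 °C; 95 °C 1 min; 39 cycles 95 °C 10 s/60 °C 30 s) with melting-curve check; β-actin reference; fold change by 2^−ΔΔCt; t test, mean ± SD, n = 3.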
(In qPCR the cycle at which signal appears reflects the starting amount.)

Data set [6] has as its system HCT-116. As to the kind of experiment: Effect on Wnt/beta-Catenin signaling in human HCT116 cells assessed as reduction in c-Myc mRNA level at 20 uM after 24 hrs by RT-qPCR analysis. It is filed as functional, cell-based. The method in brief: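 HCT-116 cells treated 24 h; total RNA by TRIZOL, one-step RT-qPCR: 55 °C 10 min, 95 °C 1 min, then 39 cycles of 95 °C 10 s and 60 °C 30 s, with melting-curve and no-template controls. β-Actin as internal standard; relative expression by 2^−ΔΔCt, mean ± SD (n = 3).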

For data set [7], the system named is HCT-116. As to the kind of experiment: Induction of apoptosis in human HCT116 cells assessed as viable cells at 10 uM after 24 hrs by annexin V-FITC/propidium iodide staining based flow cytometry (reference value: 88.3%). The format is functional. The following applies: read-out: Activity.
Data set [8] has as its system HCT-116. The data set is described as follows: Induction of apoptosis in human HCT116 cells assessed as viable cells at 20 uM after 24 hrs by annexin V-FITC/propidium iodide staining based flow cytometry (reference value: 88.3%). The format is functional. The following applies: read-out: Activity. (In general: In flow cytometry, cells or beads pass a laser one at a time.)

Data set [9] concerns HCT-116. The data set is described as follows: Induction of cell cycle arrest in human HCT116 cells assessed as accumulation at G0/G1 phase at 20 uM after 24 hrs by propidium iodide-staining based flow cytometry (reference value: 48.89%). It is filed as functional.
The subject of data set [10] is HCT-116. The data set is described as follows: Induction of apoptosis in human HCT116 cells assessed as down regulation of pro-caspase 3 level at 20 uM incubated for 24 hrs by Western blot analysis. It is filed as functional, cell-based. The method in brief:
(§2)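 HCT-116 cells at 2 × 10⁵ cells/mL in DMEM/10% FBS, grown 12 h at 37 °C, then treated 24 h (vehicle DMSO). Lysates quantified by BCA, run on 10% SDS-PAGE, PVDF transfer, blocked in 5% milk/TBST, primary antibodies 4 °C overnight, HRP secondary 2 h, chemiluminescent detection; normalized to β-actin, n = 3.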
On the technique in general: In western blotting, separated proteins are transferred to a membrane and probed.

In data set [11] the test system is HCT-116. As to the kind of experiment: Induction of apoptosis in human HCT116 cells assessed as upregulation of cleaved PARP level at 20 uM incubated for 24 hrs by Western blot analysis. The format is functional, cell-based. In short, it runs like this: as §2
Data set [12] in a line: Tmax in Sprague-Dawley rat at 25 mg/kg, po measured up to 48 hrs by LC-MS/MS analysis. It is filed as ADME, organism-based. The following applies: in vivo. In short, it runs like this: (§3)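 Overnight-fasted male SD rats (250−270 g, n = 3/group), single oral 25 mg/kg in 5% CMC-Na (reference sodium salt in phosphate buffer); plasma at 0.25–48 h (12 timepoints), stored −40 °C; LC−MS/MS with internal-standard calibration 3–3000 ng/mL; parameters fitted by model.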

Data set [13] is described as follows: Cmax in Sprague-Dawley rat at 25 mg/kg, po measured up to 48 hrs by LC-MS/MS analysis. The format is ADME, organism-based. The arrangement: route oral, dose 25 mg/kg, time <=48. As to conditions: in vivo. In short, it runs like this:
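Overnight-fasted male SD rats (about 250−270 g), three per group, single oral 25 mg/kg; test compound suspended in 5% CMC-Na, control as sodium salt in phosphate buffer. Blood sampled 0.25–48 h, plasma by centrifugation, stored −40 °C, quantified by LC−MS/MS against plasma standard curve (3–3000 ng/mL) with internal standard; model-fitted PK parameters.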

Data set [14] can be described thus: Volume of distribution in Sprague-Dawley rat at 25 mg/kg, po measured up to 48 hrs by LC-MS/MS analysis. The format is ADME, organism-based. The following applies: in vivo. In short, it runs like this:
as §3

Data set [15] is described as follows: MRT(0 to t) in Sprague-Dawley rat at 25 mg/kg, po measured up to 48 hrs by LC-MS/MS analysis. The format is ADME, organism-based. The following applies: in vivo. The method in brief:
as §3

What is called inhibition is the change of the read-out against control, counted positive when it falls. Broadly, the IC50 is the point on the concentration scale where inhibition reaches its midpoint. As usually defined, the Tmax is the time at which the peak concentration occurs. For orientation: Cmax means the peak of the concentration-time curve. As usually defined, the MRT last is the average time that molecules of a dose stay in the body.

≈ marks a conversion by molar mass, not a printed value. Calls of active or inactive are those of the source. No cut-off for these calls is given here.

For `O=C(NCCO)c1ccc2c(c1)nc(Nc1cccc(Cl)c1)c1ccncc12`, the solubility thermodynamic in data set [1] was 0.89 µg/mL (≈ 2.27 µM). Besides, the inhibition entry in data set [2] is “Dose-Dependent Effect”. In data set [3], this molecule had an IC50 of 100 nM. Also, the inhibition at 20 µM in the data set on HCT-116 [4] worked out at 84%. Further, the inhibition result with HCT-116 [5] was “Active”. Moreover, the outcome in the data set with HCT-116 [6], in the data set with HCT-116 [10] and in the data set on HCT-116 [11] was Active. Further, in the data set on HCT-116 [7], the viability at 10 µM was 56.4%. Besides, in the data set with HCT-116 [8], the viability at 20 µM came to 36%. For the same molecule, the Activity with HCT-116 [9] was found to be 72.92%. The Tmax in data set [12] is 2.33 h. The molecule also returned a Cmax in [13] of 7020 ng/mL. The molecule also yielded a Vd in data set [14] of 2.77 L/kg. The same molecule had an MRT last at 48 h in [15] of 6.21 h.
